Assay results: ChEMBL document CHEMBL3763152, “Synthesis and evaluation of orally active small molecule HIV-1 Nef antagonists” (Bioorg Med Chem Lett, 2016)
Calls of active or inactive are those of the source. No cut-off for these calls is given here.

Key:
[1] = Binding affinity to recombinant HIV1 Nef by SPR assay; set-up: species or system Human immunodeficiency virus 1
Procedure, shortened: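 Recombinant purified Nef was immobilized on a CM5 chip, and compound was injected over a concentration range in triplicate. Binding isotherms were fitted with a heterogeneous ligand model, and KD was taken from the kinetic constants of the higher-affinity component. No binding means none seen at >50 μM compound.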

[2] = tested on: Human immunodeficiency virus 1; test: Antiviral activity against HIV1 NL4-3 infected in TZM-bl cells incubated for 3 hrs measured after 48 hrs by luciferase reporter gene assay; type: functional, organism-based; settings: Human immunodeficiency virus 1, NL4-3, TZM-bl
Procedure, shortened: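 TZM-bl reporter cells carry a luciferase gene driven by the HIV-1 LTR. Cells were infected short-term with HIV-1, and Nef-dependent infectivity was read out by luciferase. IC50 was derived from this read-out.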

[3] = Cytotoxicity against human TZM-bl cells by Cell Titer Blue assay; type: cell-based
Procedure, shortened: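 TZM-bl reporter cells were treated with compound and viability was read by Cell Titer Blue. CC50 is the concentration giving 50% loss of viability.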

[4] = tested on: Human immunodeficiency virus 1; test: Binding affinity to recombinant HIV1 Nef N126A mutant at 10 uM by SPR assay
Procedure, shortened: (§1)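 Wild-type, N126A and N126Q Nef were expressed in bacteria and purified to homogeneity. Each was covalently coupled to a CM5 biosensor chip. Compound was injected at a final 10 μM, in triplicate, and binding was measured by SPR on a Biacore T100.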

[5] = tested on: Human immunodeficiency virus 1; test: Binding affinity to recombinant HIV1 Nef N126Q mutant at 10 uM by SPR assay; procedure, shortened: as §1
[6] = Tmax in C3H mouse at 10 mg/kg, po administered through solution of 5% N-methyl -2-pyrrolidone and 5% solutol in saline by LC-MS analysis; type: ADME, organism-based; settings: in vivo
Procedure, shortened: (§2)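 Plasma drug levels measured by LC-MS over time. Tmax, Cmax, AUClast, AUCinf, T1/2, Vss, clearance and %F were derived from the plasma concentration–time data.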

[7] = Cmax in C3H mouse at 2 mg/kg, iv by LC-MS analysis; type: ADME, organism-based; set-up: dose 2 mg/kg, route intravenous; settings: in vivo; procedure, shortened: as §2
[8] = Cmax in C3H mouse at 10 mg/kg, po administered through solution of 5% N-methyl -2-pyrrolidone and 5% solutol in saline by LC-MS analysis; type: ADME, organism-based; set-up: dose 10 mg/kg, route oral; settings: in vivo; procedure, shortened: as §2
[9] = AUClast in C3H mouse at 2 mg/kg, iv by LC-MS analysis; type: ADME, organism-based; set-up: dose 2 mg/kg, route intravenous, time 0 - last; settings: in vivo; procedure, shortened: as §2
[10] = AUC(last) in C3H mouse at 10 mg/kg, po administered through solution of 5% N-methyl -2-pyrrolidone and 5% solutol in saline by LC-MS analysis; type: ADME, organism-based; set-up: dose 10 mg/kg, time 0 - last, route oral; settings: in vivo; procedure, shortened: as §2
[11] = AUC(infinity) in C3H mouse at 2 mg/kg, iv by LC-MS analysis; type: ADME, organism-based; set-up: dose 2 mg/kg, time infinity, route intravenous; settings: in vivo; procedure, shortened: as §2
[12] = AUC(infinity) in C3H mouse at 10 mg/kg, po administered through solution of 5% N-methyl -2-pyrrolidone and 5% solutol in saline by LC-MS analysis; type: ADME, organism-based; set-up: dose 10 mg/kg, route oral, time infinity; settings: in vivo; procedure, shortened: as §2
[13] = Half life in C3H mouse at 2 mg/kg, iv by LC-MS analysis; type: ADME, organism-based; settings: in vivo; procedure, shortened: as §2
[14] = Volume of distribution at steady state in C3H mouse at 2 mg/kg, iv by LC-MS analysis; type: ADME, organism-based; settings: in vivo, read-out: Vdss; procedure, shortened: as §2
[15] = Clearance in C3H mouse at 2 mg/kg, iv by LC-MS analysis; type: ADME, organism-based; settings: in vivo; procedure, shortened: as §2
[16] = Oral bioavailability in C3H mouse at 10 mg/kg administered through solution of 5% N-methyl -2-pyrrolidone and 5% solutol in saline by LC-MS analysis; type: ADME, organism-based; settings: in vivo; procedure, shortened: as §2
[17] = tested on: Mus musculus; test: Acute toxicity in C3H mouse assessed as overall behavior at 2.5 mg/kg, iv SID for 4 days; type: organism-based; settings: in vivo, 96 h
[18] = tested on: Mus musculus; test: Acute toxicity in C3H mouse assessed as body condition at 2.5 mg/kg, po SID for 4 days; settings: in vivo, 96 h
[19] = tested on: Mus musculus; test: Acute toxicity in C3H mouse assessed as change in body weight at 2.5 mg/kg, po SID for 4 days; settings: in vivo, 96 h
[20] = tested on: Human immunodeficiency virus 1; test: Binding affinity to recombinant HIV1 Nef at >50 uM by SPR assay
[21] = tested on: U-87MG ATCC; test: Inhibition of Nef-dependent HIV1 NL4-3 replication infected in human U87MG cells expressing CD4 and CXCR4 at 3 uM incubated for 1 hr measured after 4 days by immunoassay; type: cell-based; settings: Human immunodeficiency virus 1
Procedure, shortened: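 U87MG/CD4/CXCR4 cells received compound at 3 μM final; wild-type or ΔNef HIV-1 NL4-3 was added one hour later. Replication was measured at 4 days as p24 Gag by AlphaLISA ELISA and expressed as percent of DMSO control, mean ± S.E., n=4.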

[22] = Cytotoxicity against human U87MG cells expressing CD4 and CXCR4 up to 10 uM by Cell Titer Blue assay; type: cell-based; settings: u-87mg atcc
[23] = tested on: Mus musculus; test: Acute toxicity in C3H mouse assessed as change in body weight at 10 mg/kg, po BID for 4 days; type: organism-based; settings: in vivo, 96 h
[24] = tested on: Mus musculus; test: Acute toxicity in C3H mouse assessed as change in body weight at 50 mg/kg, po SID for 5 days; type: organism-based; settings: in vivo, 120 h
[25] = Tmax in C3H mouse at 10 mg/kg, po administered through suspension of 0.5% w/v sodium-carboxymethyl cellulose with 0.1% v/v Tween80 by LC-MS analysis; type: ADME, organism-based; settings: in vivo; procedure, shortened: as §2
[26] = Cmax in C3H mouse at 10 mg/kg, po administered through suspension of 0.5% w/v sodium-carboxymethyl cellulose with 0.1% v/v Tween80 by LC-MS analysis; type: ADME, organism-based; set-up: dose 10 mg/kg, route oral; settings: in vivo; procedure, shortened: as §2
[27] = AUC(last) in C3H mouse at 10 mg/kg, po administered through suspension of 0.5% w/v sodium-carboxymethyl cellulose with 0.1% v/v Tween80 by LC-MS analysis; type: ADME, organism-based; set-up: dose 10 mg/kg, route oral, time 0 - last; settings: in vivo; procedure, shortened: as §2
[28] = AUC(infinity) in C3H mouse at 10 mg/kg, po administered through suspension of 0.5% w/v sodium-carboxymethyl cellulose with 0.1% v/v Tween80 by LC-MS analysis; type: ADME, organism-based; set-up: dose 10 mg/kg, route oral, time infinity; settings: in vivo; procedure, shortened: as §2
[29] = tested on: Mus musculus; test: Acute toxicity in C3H mouse assessed as body condition at 5 mg/kg, iv SID for 4 days; type: organism-based; settings: in vivo, 96 h
[30] = tested on: Mus musculus; test: Acute toxicity in C3H mouse assessed as body condition at 10 mg/kg, po BID for 4 days; type: organism-based; settings: in vivo, 96 h
[31] = tested on: Mus musculus; test: Acute toxicity in C3H mouse assessed as body condition at 50 mg/kg, po SID for 5 days; type: organism-based; settings: in vivo, 120 h
[32] = tested on: Mus musculus; test: Acute toxicity in C3H mouse assessed as overall behavior at 5 mg/kg, iv SID for 4 days; type: organism-based; settings: in vivo, 96 h
[33] = tested on: Mus musculus; test: Acute toxicity in C3H mouse assessed as overall behavior at 10 mg/kg, po BID for 4 days; type: organism-based; settings: in vivo, 96 h
[34] = tested on: Mus musculus; test: Acute toxicity in C3H mouse assessed as overall behavior at 50 mg/kg, po SID for 5 days; type: organism-based; settings: in vivo, 120 h
[35] = tested on: Mus musculus; test: Acute toxicity in C3H mouse assessed as change in body weight at 5 mg/kg, po SID for 4 days; settings: in vivo, 96 h
[36] = tested on: Mus musculus; test: Acute toxicity in C3H mouse assessed as change in body weight at 100 mg/kg, po SID for 12 days; type: organism-based; settings: in vivo, 288 h
[37] = tested on: Mus musculus; test: Acute toxicity in C3H mouse assessed as body condition at 100 mg/kg, po SID for 12 days; type: organism-based; settings: in vivo, 288 h
[38] = tested on: Mus musculus; test: Acute toxicity in C3H mouse assessed as overall behavior at 100 mg/kg, po SID for 12 days; type: organism-based; settings: in vivo, 288 h

Compound	Kd [1] [µM]	IC50 [2] [µM]	CC50 [3] [µM]	Activity [4]	Activity [5]	Tmax [6] [min]	Cmax [7] [ng/mL]	Cmax [8] [ng/mL]	AUC(0-t) [9] [ng·h/mL]	AUC(0-t) [10] [ng·h/mL]	AUC(0-inf) [11] [ng·h/mL]	AUC(0-inf) [12] [ng·h/mL]	half-life [13] [min]	Vd [14] [L/kg]	clearance [15] [mL/min/kg]	bioavailability [16] [%]	Activity [20]	inhibition [21]	Activity [22]	Tmax [25] [min]	also measured
NC(=S)n1nc(-c2ccc([N+](=O)[O-])cc2)c(/N=N/c2cccc(Cl)c2)c1O	0.0819	2.53	10	inactive	inactive	30	3960	418	9780	963	9790	1020	128	0.37	3.41	2	–	–	–	–	Activity [17]: Non-toxic; Activity [18]: Non-toxic; Activity [19]: Non-toxic
O=[N+]([O-])c1ccc(-c2n[nH]c(O)c2CCc2cccc(Cl)c2)cc1	–	> 10	> 10	–	–	–	–	–	–	–	–	–	–	–	–	–	inactive	inactive	Non-toxic	–	–
NC(=S)n1nc(-c2ccc([N+](=O)[O-])cc2)c(CCc2cccc(Cl)c2)c1O	0.159	0.69	> 10	inactive	inactive	15	4420	2370	2130	6300	2150	6430	–	0.83	13.5	53	–	Active	Non-toxic	30	Activity [23]: Non-toxic; Activity [24]: Non-toxic; Cmax [26]: 5610 ng/mL; AUC(0-t) [27]: 9030 ng·h/mL; AUC(0-inf) [28]: 9480 ng·h/mL; Activity [29]: Non-toxic; Activity [30]: Non-toxic; Activity [31]: Non-toxic; Activity [32]: Non-toxic; Activity [33]: Non-toxic; Activity [34]: Non-toxic; Activity [35]: Non-toxic
O=[N+]([O-])c1ccc(-c2n[nH]c(O)c2Cc2cccc(Cl)c2)cc1	–	> 10	> 10	–	–	–	–	–	–	–	–	–	–	–	–	–	inactive	inactive	Non-toxic	–	–
NC(=S)n1nc(-c2ccc([N+](=O)[O-])cc2)c(Cc2cccc(Cl)c2)c1O	0.15	3.54	> 10	inactive	inactive	60	2800	5810	2960	18600	3000	18800	94.8	0.79	8.56	100	–	Active	Non-toxic	30	Activity [36]: Non-toxic; Cmax [26]: 3400 ng/mL; AUC(0-t) [27]: 10700 ng·h/mL; AUC(0-inf) [28]: 11500 ng·h/mL; Activity [37]: Non-toxic; Activity [38]: Non-toxic
